Screening results as filed in PubChem BioAssay.
Sampled rows, rich in hits. Any-hit rate of the full collection: about 9.8%.
Rad51 HR inh – Rad51 (human) homologous recombination inhibition; 200,000 compounds, 0.085% hits; inhibition, % at 10 µM; hRad51 DNA strand exchange, fluorescence dequenching;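 active = inhibition above 40% at the single screening dose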;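 note: 0% = DMSO control wells and 100% = blanks with heterologous ssDNA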
Target sequence (Q06609 whole entry, looked up): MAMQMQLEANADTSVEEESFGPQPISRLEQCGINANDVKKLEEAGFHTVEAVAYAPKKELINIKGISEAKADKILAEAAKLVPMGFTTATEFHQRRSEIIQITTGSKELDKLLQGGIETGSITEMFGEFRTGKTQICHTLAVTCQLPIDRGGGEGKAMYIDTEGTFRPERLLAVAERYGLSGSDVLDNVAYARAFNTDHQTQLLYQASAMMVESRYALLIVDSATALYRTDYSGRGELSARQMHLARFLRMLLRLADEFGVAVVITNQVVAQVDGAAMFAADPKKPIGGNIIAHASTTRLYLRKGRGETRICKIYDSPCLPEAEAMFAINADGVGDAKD
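material = hRad51 filaments on single-stranded DNA | timing = filaments 15 min 37 °C, then compound 30 min | signal = FRET fluorescence dequenching, excitation 485 nm, emission 520 nm | benchmarks = control wells and blank wells on each plate | evaluation = percent inhibition relative to plate controls and blanks | compound = 10 µM final, single point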
PMI act satM6P – activators of human phosphomannose isomerase at near-saturating mannose 6-phosphate; coupled PMI enzyme assay, resazurin fluorescence, 20 min; stronger effect = higher value; 1 = untreated enzyme, 0 = substrate-free blank; activation factor at 20 µM; 190,000 compounds, 0.34% hits; AID 1216;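 active = activation factor of 2 or more at 20 µM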
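test system = human PMI in coupled enzyme assay | medium = HEPES-buffered pH 7.4 with magnesium and detergent | also added = 1.0 mM mannose-6-phosphate substrate with 0.22 mM NADP+ | compound = 20 µM single dose | times = 20 min incubation at room temperature | measured by = resorufin fluorescence (Ex 544/Em 590 nm) from resazurin via diaphorase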
L major viab – inhibitors of Leishmania major promastigote growth; Leishmania major promastigotes, resazurin fluorescence viability; inhibition, % at 10 µM; 200,000 compounds, 9% hits; in the data active = inhibition above about 50%;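 note: promastigotes grown with compound for 44 hours at 28 °C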
Calpain2 inh – inhibitors of pig calpain II; purified calpain II, fluorogenic peptide substrate, 30 min; inhibition, % at 16 µM; 220,000 compounds, 0.37% hits; AID 1236;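 active = inhibition above about 50%, limit read from the data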
PMI act – activators of human phosphomannose isomerase. purified human PMI, coupled resazurin fluorescence, 20 min; stronger effect = higher value; 1 = vehicle control, 0 substrate-free wells. activation factor at 20 µM. 190,000 compounds, 0.005% hits. AID 1214;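 active = activation factor of 2 or more at 20 µM, relative to plate controls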
WT yeast gro inh – growth inhibition of WT yeast, mitochondrial fusion screen; mitochondrial fusion phenotypic screen, WT strain; inhibition, % at 10 µM; 190,000 compounds, 2.1% hits; in the data active = inhibition above about 58%; tested in S. cerevisiae
The depositor's hits bear a star; i = inactive; / = not tested or not shown.

SMILES	Rad51 HR inh	PMI act satM6P	L major viab	Calpain2 inh	PMI act	WT yeast gro inh
COc1ccc(CCN(C)C(=O)CSc2nnnn2C)cc1OC	-9	1.1	-4	-14	1.1	-7
CCC(=O)OCC(=O)Nc1ccc([N+](=O)[O-])cc1OC	18	1	-3	-20	1	3
CC12c3ccccc3C(c3ccccc31)C1C(=O)N(c3cccnc3)C(=O)C12 (stereo not drawn)	/	0.9	50	8	0.8	-12
O=C(CCCCn1c(=O)c2ccccc2n(CC(=O)NC2CCCC2)c1=O)NC1CCCC1	-12	1	-5	0	0.9	42
CC1=C(C(=O)OC(C)(C)C)C(c2cccs2)NC(=O)N1 (stereo not drawn)	-11	1	69*	30	0.9	14
O=C(NCc1ccccc1)c1cccc(NC(=O)c2ccco2)c1	1	1	98*	2	1	3
CCn1c2ccccc2c2cc(/C=N/NC(=O)c3ccccc3C)ccc21	4	1	1	-54	0.9	27
Nc1ccc2c(c1)C(=O)Cc1ccccc1S2	5	0.8	2	16	1	-3
CC1CCN(S(=O)(=O)c2ccc(NC(=O)Cc3cccs3)cc2)CC1	-7	0.9	89*	-58	0.8	10
CC(C)(C)c1ccc(OCCNC(=S)NC(=O)c2cccnc2)cc1	10	0.9	53*	24	0.9	50
COC(=O)c1cc(C(=O)NCCN2C(=O)S/C(=C\c3cccs3)C2=O)cc([N+](=O)[O-])c1	/	1	27	-58	0.9	6
COc1ccc(OCC(=O)Nc2ccc3c(c2)nc(CCN2CCOCC2)n3C)cc1	8	0.9	52*	0	1	23
O=C(c1cc2cc([N+](=O)[O-])ccc2s1)N1CCOCC1	-9	1	6	11	1	-35
COC(=O)Cc1ccc(NC(=S)NCCSc2ccc(C)cc2)cc1	-26	0.9	3	30	0.8	68*
Oc1ccc2ccccc2c1N=Nc1ccccn1	-8	1.1	100*	8	0.9	11
O=C(COC(=O)C1CCCC1)NCc1ccc(Cl)cc1	-2	1	-8	22	1	1
CN(C)C=Nc1ncc2c3ccccc3n(Cc3ccccc3)c2c1C#N	5	0.9	-6	-201	0.8	-5
Cc1cc(C)n(C(=O)c2ccc([N+](=O)[O-])c(Cl)c2)n1	-6	1	92*	22	1	-12
CCOC(=O)N1CCN(CC(=O)N2CCC(C(N)=O)CC2)CC1	8	1.1	-6	-15	1	-14
COC(=O)C1=C(C)N=C2SC(C)C(=O)N2C1c1cccc(F)c1 (stereo not drawn)	1	1.1	-2	3	1	2
CC1=C/C(=N\NC(=S)NCCc2ccccc2)CC(C)(C)C1	4	1	9	37	1	70*
COc1cccc(/C(C#N)=C/c2c(-c3ccc(Cl)cc3)nc3c(C)cccn23)c1	/	0.9	67*	-8	0.9	11
O=c1c2ccccc2nc(/C=C/c2ccc([N+](=O)[O-])o2)n1CCCO	-1	1	101*	-52	1	65*
COc1ccc(C(=O)Cc2cc(OC)c(OC)cc2C(=O)c2ccccc2F)cc1OC	8	0.9	5	-56	0.9	-5
C=C(C)Cn1cnc2cc(C)c(C)cc21	/	1.1	2	-6	1	5
SMILES	Rad51 HR inh	PMI act satM6P	L major viab	Calpain2 inh	PMI act	WT yeast gro inh
O=S(=O)(NCc1c(Cl)cccc1Oc1ccccc1)c1ccc(F)cc1	8	/	/	36	/	/
Cc1cccc(C)c1NC(=O)CCCN1CC(C)OC(C)C1 (stereo not drawn)	-3	1.1	66*	19	1	-5
O=C1CC(C(=O)Nc2ccc(Cl)cc2)n2ncnc2N1 (stereo not drawn)	11	1.1	15	74*	1.1	-20
Cc1nn(-c2ccccc2)c(C)c1/C=C/C(=O)OC(C)C(=O)Nc1ncc(Cl)cc1Cl (stereo not drawn)	-5	0.9	0	11	0.8	8
CCOC(=O)C1=C(C)NC(=O)C1CC(=O)Nc1ccccc1 (stereo not drawn)	7	3*	9	6	2.1*	27
COc1ccc(Cn2nnnc2C(c2cccs2)N2CCCCCC2)cc1 (stereo not drawn)	-4	0.9	57*	24	0.9	27
CCN1CCN(Cc2c(O)ccc3c2O/C(=C\C=C\c2ccccc2OC)C3=O)CC1	-470	0.9	69*	-11	0.9	-3
CC1(C)CC2CC(C)(CN2C(=O)c2cc(-c3ccccc3O)on2)C1 (stereo not drawn)	4	1	18	23	1	63*
OC(COCc1ccc(Cl)cc1)CN1CCc2ccccc2C1 (stereo not drawn)	16	1.1	73*	-5	1	-3
CC(=O)c1ccc(NC(=O)C2C3C=CC(C3=C(c3ccccc3)c3ccccc3)C2C(=O)O)cc1 (stereo not drawn)	5	1	52*	-75	1	-9
COCCCNC(=O)CN(CCc1ccccc1)S(=O)(=O)c1ccc(C)cc1	/	0.9	3	9	1	14
CN(C)c1cccc(C(=O)OCC(=O)Nc2ccccc2Cl)c1	6	1	-7	56*	1.1	11
CC(=O)N1CCc2cc(S(=O)(=O)NCCN3CCC(C)CC3)ccc21	7	1	58*	35	1	-13
Cc1ccc(Cn2c(O)c(N=NC(=S)Nc3ccccc3F)c3ccccc32)cc1	/	1.1	97*	-30	1	6
CCn1c(SCC(=O)c2ccc(Br)cc2)nnc1C(C)NC(=O)Cc1ccc(OC)cc1 (stereo not drawn)	-3	1	-6	-22	0.9	-2
CC1=NN(C(=O)c2ccc(Cn3ccc([N+](=O)[O-])n3)cc2)C(O)(C(F)(F)F)C1 (stereo not drawn)	7	1	-9	-6	1	-16
CC(O)CNc1nc2sc3c(c2c(=O)n1CCc1ccccc1)CCCCC3 (stereo not drawn)	-7	0.8	22	17	0.8	75*
CCOC(=O)c1sc(NC(=O)/C=C/c2cnn(C)c2C)c(C(=O)OC(C)C)c1C	-4	0.6	0	i	0.6	59*
COc1ccccc1N1CCN(CC(=O)Nc2ccc(Cl)c(C(F)(F)F)c2)CC1	0	1	-1	-17	1	58*
Cn1c(=O)oc2cc(S(=O)(=O)N3CCC(C(=O)NCCc4ccccc4)CC3)ccc21	3	/	/	-18	/	/
COC(=O)c1c(C)[nH]c(C(=O)NCc2ccco2)c1C	7	1	-1	-5	0.9	2
CCCCCCC1CCC(C(=O)N2CCOCC2)CC1 (stereo not drawn)	10	1	-2	-15	1	17
C/C(=N\Nc1nc(-c2ccccc2)cs1)c1cccs1	0	2.2*	79*	-8	1.6	25
O=C(/C=C/c1ccc(S(=O)(=O)N2CCOCC2)cc1)NCc1ccccc1	0	0.9	5	17	0.9	-14
COc1cc(C(C)=O)ccc1COc1ccc(C(=O)OC(C)C(=O)NC(N)=O)cc1OC (stereo not drawn)	8	0.8	-2	-46	0.8	-11
CCOC(=O)c1c(C)[nH]c(N=Nc2ccccc2)c1C	8	0.9	6	25	0.8	75*
